Screening results from PubChem.
Compounds with a hit are over-represented: about 12% of the library has one in this group of screens.
Autophagy HCS – alters autophagy in cells; calls only at 10 µM (by protocol); AID 463193; hit rate 0.98% among 190,000; MEF GFP-LC3 puncta imaging; test concentration mostly 10 µM;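 active means percentage of spot-positive cells more than 3 SD above its plate mean, without a fluorescence outlier flag or 80% toxicity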;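 further: spot-positive cell cutoff set from DMSO-treated cells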
MT stabilizer – microtubule stabilization, imaging screen | HeLa tubulin immunostaining HCS, 24 h; share of cells brighter than vehicle mean+2SD | % tubulin-high responders, % at 10 µM | hit rate 0.83% among 200,000 | AID 2205;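 active means plate Z-score above 3 for both tubulin-high and condensed-nucleus cell shares, with cell loss under 80%, at 10 µM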;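 further: anti alpha tubulin signal scored within the nucleus-defined area of each cell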
Dynein cargo inh – dynein cargo transport inhibition | 3617.4 mouse cells, GR-EGFP nuclear translocation imaging; test concentration mostly 20 µM; stimulated with dexamethasone, 1 µM; hits give low values | z-score, hits read low | hit rate 0.47% among 220,000 | AID 1381;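 active means plate z-score of nuclear minus cytoplasmic receptor signal below a set negative limit, without overly bright fluorescence or cell loss, cut at about -3.5 in these data, passing the limit was not always enough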;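 further: z-score of nuclear minus cytoplasmic ring GR-EGFP intensity difference per well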
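Buffer or medium: Induction medium lacking tetracycline, stripped serum | Also added: Dexamethasone agonist, 1.0 µM final, for 30 min | Timing: 48 h induction, 1 h compound, 30 min dex at 37 °C | Detection: Formaldehyde fixation, Hoechst nuclear stain, 10x automated fluorescence imaging | Measure: Nuclear versus cytoplasmic GR-EGFP signal, averaged per well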
CHOP inhibitor – blocks CHOP induction under ER stress | CHO-K1 CHOP-promoter luciferase, tunicamycin-induced, 15-18 h | hit rate 3.8% among 220,000 | inhibition, % at 10 µM;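 active means compounds that reduced the stress-induced luciferase reporter signal by more than about 70% of percent inhibition, limit read from the data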;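 further: 0% = tunicamycin plus vehicle and 100% = wells without tunicamycin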
L major viab – reduces viability of Leishmania major promastigotes | resazurin fluorescence viability | inhibition, % at 10 µM | hit rate 9% among 200,000; in the data active means inhibition above about 50%;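 further: promastigotes grown with compound for 44 hours at 28 °C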
b-catenin transl – alters nuclear translocation of beta-catenin in HeLa cells. immunofluorescence imaging. hit rate 0.3% among 190,000. AID 1665. nuclear translocation activity, % at 5 µM;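 active means nuclear translocation activity above 50% at 5 µM, with a well cell count of 50 or more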;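 further: per-cell ratio of nuclear to cytoplasmic median beta-catenin stain intensity; plate controls were DMSO negative control for no effect and GSK-3 inhibitor IX positive control for full effect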
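Test system: HeLa cells, endogenous beta-catenin; Compound: single 5 µM dose plus 0.02–20 µM confirmation series; Times: compound exposure 24 h at 37°C; Signal: fluorescence imaging of beta-catenin antibody stain plus DAPI; Read-out: % activation, nuclear-to-cytoplasmic median beta-catenin signal ratio per cell.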
* hit, by the source's call; i = inactive; nt = no result given; + = active, no number.

SMILES | Autophagy HCS | MT stabilizer | Dynein cargo inh | CHOP inhibitor | L major viab | b-catenin transl
COc1ccccc1C1CC(c2ccccc2)=NN1C(=S)Nc1ccccc1 (centres undefined) | i | 5.2 | -1.13 | -0.8 | 78.6* | 0.9
COCc1cc(=O)[nH]c(-c2ccccc2OC(F)(F)F)n1 | nt | nt | 1.36 | 8.8 | nt | -1.2
CCOC(=O)c1[nH]c2cc3c(cc2c1NC(=O)CN1CC(C)CC(C)C1)OCO3 (centres undefined) | i | 3.2 | -0.45 | 79.4* | 23.6 | -3.0
O=C(COC(=O)c1ccc([N+](=O)[O-])s1)NC(=O)NCc1ccccc1 | i | 2.2 | 1.71 | 0.2 | 92.9* | 0.7
CC1Cc2ccccc2N1C1=CC(=O)CCC1 (centres undefined) | i | 4.7 | 0.476 | 12.0 | 97.7* | 2.4
CCOc1ccc2oc(C(=O)OCC(=O)NC(=O)NC)c(C)c2c1 | nt | nt | -9.79e-05 | 14.1 | nt | -1.6
CCCOc1ccc(/C=C/C(=O)Nc2ccc([N+](=O)[O-])cc2)cc1 | i | 1.3 | 0.566 | 95.4* | 15.9 | -0.3
Cc1ccc(/C=C/C(=O)N2CC(C)CC(C)C2)o1 (centres undefined) | i | 2.9 | -1.89 | 18.2 | -1.0 | nt
COc1ccccc1NC(=O)N(Cc1ccco1)Cc1cc2ccc(C)c(C)c2[nH]c1=O | i | 57.1 | 3.73 | nt | 10.1 | 121.8*
CC(NC(=O)CCl)c1ccc(Cl)c(Cl)c1 (centres undefined) | i | 3.4 | -3.18 | -8.2 | 62.7* | -1.5
O=C(c1cc(-c2ccccc2)on1)N1CCN(Cc2ccc3c(c2)OCO3)CC1 | i | 2.3 | -0.315 | 17.3 | 90.1* | -0.8
CCCCCc1cc(O)c2c(C)cc(=O)oc2c1 | i | 4.4 | -0.41 | 72.3* | 34.1 | 2.3
C/C(=N\NC(=O)c1cccc(S(=O)(=O)N2CCOCC2)c1)c1cc2ccccc2o1 | nt | nt | -0.802 | -24.0 | nt | 0.0
CCCN1CCN(C(=O)Cn2c(=O)oc3cc(S(=O)(=O)NCc4ccccc4)ccc32)CC1 | i | 1.6 | -1.28 | -21.0 | 3.0 | -0.5
COc1ccc2[nH]c3c(=O)n(CCCCC(=O)NCCC(C)C)c(=S)[nH]c3c2c1 | i | 5.1 | 1.26 | 2.8 | 5.5 | 1.6
Cc1nc(-c2ccccn2)sc1C(=O)Nc1ccc(Cl)c(Cl)c1 | i | 1.5 | -0.323 | 36.9 | -4.6 | nt
Cn1c(=O)c2c(ncn2CC(O)CNc2ccc(Br)cc2)n(C)c1=O (centres undefined) | i | 2.5 | -0.723 | 12.9 | 4.0 | 5.5
Cc1nc2ccccn2c1-c1csc(Nc2cccc(O)c2)n1 | i | 15.9 | -0.237 | 0.8 | 36.5 | 75.4*
O=c1c2nnn(Cc3ccc(Cl)cc3)c2ncn1Cc1ccc(F)cc1 | i | 3.0 | 0.461 | 24.0 | -1.5 | 1.3
CC1CCc2nc(NC(=O)C3COc4ccccc4O3)sc2C1 (centres undefined) | i | 2.6 | -0.566 | 78.5* | 2.2 | 3.6
CN(C(=O)c1cccs1)c1ccc(OCC(=O)Nc2ccc(C(=O)O)cc2)cc1 | nt | nt | -0.351 | 4.1 | nt | -0.5
CCOC(=O)c1cnn(-c2ncnc3c2cnn3Cc2ccccc2)c1N | i | 1.9 | -0.554 | nt | -2.7 | nt
Cc1ccc2c(c1)NC(=O)C(CC(=O)N(C)Cc1ccccc1)O2 (centres undefined) | i | 4.6 | 1.3 | -1.6 | -3.2 | nt
Cc1[nH]n(-c2ccc([N+](=O)[O-])cc2)c(=O)c1C=NCCc1c(C)[nH]c2ccccc12 | i | 1.6 | 0.166 | 25.2 | 20.8 | -1.3
COc1ccccc1CN(Cc1cc2c(C)ccc(C)c2[nH]c1=O)Cc1nnnn1Cc1ccco1 | i | 0.8 | -2.53 | 54.9 | 99.8* | -0.7
Cc1c(NS(=O)(=O)c2cccc(C(=O)OCC(=O)N(C)C3CCCCC3)c2)c(=O)n(-c2ccccc2)n1C | i | 1.4 | 0.68 | -13.2 | -4.7 | -2.4
CC(C)n1c(NCc2ccc(N(C)C)cc2)nc2ccccc21 | + | 3.0 | -0.425 | -55.8 | -1.6 | -0.3
Cc1cnc(CN2CCCC(C(=O)c3ccc4c5c(cccc35)CC4)C2)[nH]1 (centres undefined) | + | 2.0 | 1.31 | 54.7 | 98.7* | -0.3
